For 5 compounds, zone of inhibition, Activity and Time results are on record in ChEMBL document CHEMBL2040709, “Synthesis, antidepressant and antimicrobial activities of some novel stearic acid analogues” (2012).

What all share (type): functional
Assay [1] deals with Escherichia coli. Put plainly: Antibacterial activity against Escherichia coli at 1000 ug/ml after 24 hrs by agar disc diffusion method. To be noted: read-out: DIZ. Put shortly: (§1)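 Agar disc diffusion on nutrient agar plates surface-spread with standard inoculum ([…], 0.5 McFarland). Whatman No.1 paper discs (6 mm, dry-heat sterilised 140 °C, 1 h) were soaked in test compound at two concentrations (500 and 1000, as tabulated). DMSO-only discs and solvent/growth controls were included. Plates were inverted and incubated 24 h at 37 °C. Zones of inhibition were measured, and percentage potency was calculated per Indian Pharmacopoeia.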

The subject of assay [2] is Escherichia coli. The assay can be described thus: Antibacterial activity against Escherichia coli at 500 to 1000 ug/ml after 24 hrs by agar disc diffusion method. Put shortly:
as §1
Background: Agar diffusion results depend on both activity and mobility in agar.

The subject of assay [3] is Candida albicans. The assay can be described thus: […] at 1000 ug/ml after 24 hrs by agar disc diffusion method. Conditions: read-out: DIZ. The procedure, abridged: as §1
The subject of assay [4] is Staphylococcus aureus. The assay can be described thus: Antibacterial activity against Staphylococcus aureus at 500 to 1000 ug/ml after 24 hrs by agar disc diffusion method. The procedure, abridged: as §1
The test system of assay [5] is Staphylococcus aureus. The assay can be described thus: Antibacterial activity against Staphylococcus aureus at 1000 ug/ml after 24 hrs by agar disc diffusion method. Conditions: read-out: DIZ. The procedure, abridged: as §1
Assay [6] has as its system Candida albicans. Put plainly: […] at 500 ug/ml after 24 hrs by agar disc diffusion method. Conditions: read-out: DIZ. Put shortly: as §1
In assay [7] the test system is Bacillus subtilis. The assay can be described thus: Antibacterial activity against Bacillus subtilis at 1000 ug/ml after 24 hrs by agar disc diffusion method. To be noted: read-out: DIZ. Put shortly: as §1
Assay [8] has as its system Mus musculus. The assay can be described thus: Antidepressant activity in Swiss albino mouse assessed as decrease in immobility time at 30 mg/kg, ip administered 30 mins before test measured for 4 mins of total 6 mins test by forced swim test. To be noted: route intraperitoneal. The procedure, abridged: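 Forced swim test in inbred male Swiss albino mice (20–30 g), groups of 6, acclimatised one week. The 30 mg/kg dose was suspended in 0.5% CMC and given i.p. 30 min before the test; controls received vehicle. Mice swam singly in a glass tank with 15 cm water at 25 ± 3 °C. Immobility was timed over the last 4 min of a 6 min session. Dunnett's test was applied.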

Assay [9] deals with Pseudomonas aeruginosa. The assay can be described thus: Antibacterial activity against Pseudomonas aeruginosa at 500 to 1000 ug/ml after 24 hrs by agar disc diffusion method. Put shortly: as §1
Assay [10] has as its system Pseudomonas aeruginosa. Put plainly: Antibacterial activity against Pseudomonas aeruginosa at 1000 ug/ml after 24 hrs by agar disc diffusion method. To be noted: read-out: DIZ. The procedure, abridged:
as §1

Assay [11] has as its system Bacillus subtilis. Put plainly: Antibacterial activity against Bacillus subtilis at 500 to 1000 ug/ml after 24 hrs by agar disc diffusion method. Put shortly: as §1
The subject of assay [12] is Staphylococcus aureus. Put plainly: Antibacterial activity against Staphylococcus aureus at 500 ug/ml after 24 hrs by agar disc diffusion method. To be noted: read-out: DIZ. The procedure, abridged:
as §1

The test system of assay [13] is Mus musculus. Put plainly: Antidepressant activity in Swiss albino mouse assessed as increase in dopamine level in brain at 30 mg/kg, ip by HPLC analysis. To be noted: route intraperitoneal.
For assay [14], the system named is Escherichia coli. Put plainly: Antibacterial activity against Escherichia coli at 500 ug/ml after 24 hrs by agar disc diffusion method. To be noted: read-out: DIZ. Put shortly:
as §1

Assay [15] relates to Candida albicans. Put plainly: […] at 500 to 1000 ug/ml after 24 hrs by agar disc diffusion method. The procedure, abridged:
as §1

Assay [16] concerns Pseudomonas aeruginosa. The assay can be described thus: Antibacterial activity against Pseudomonas aeruginosa at 500 ug/ml after 24 hrs by agar disc diffusion method. Conditions: read-out: DIZ. The procedure, abridged: as §1
Assay [17] has as its system Bacillus subtilis. Put plainly: Antibacterial activity against Bacillus subtilis at 500 ug/ml after 24 hrs by agar disc diffusion method. To be noted: read-out: DIZ. Put shortly: as §1

Regarding `CCCCCCCCCCCCCCCCCc1nnc(-c2ccccc2)n1N`, the zone of inhibition at 1000 µg/mL was 17 mm in the assay on Escherichia coli [1]; 22 mm with Candida albicans [3]; 18 mm with Staphylococcus aureus [5]; 15 mm with Bacillus subtilis [7]; 16 mm in the assay with Pseudomonas aeruginosa [10]. For the same compound, the Activity was determined as 93.3% with Escherichia coli [2]; 75.78% in the assay on Staphylococcus aureus [4]; 59.45% with Pseudomonas aeruginosa [9]; 93.3% with Bacillus subtilis [11]; 0.367 ng/mg with Mus musculus [13]; 65.97% in the assay on Candida albicans [15]. The zone of inhibition at 500 µg/mL with Candida albicans [6] was found to be 15 mm; in the assay on Staphylococcus aureus [12], 13 mm; with Escherichia coli [14], 16 mm; in the assay on Pseudomonas aeruginosa [16] it was 13 mm; in the assay with Bacillus subtilis [17], 12 mm. In addition, the Time in the assay on Mus musculus [8] is 68.83 s.

Regarding `CN(C)[C@@H]1C(O)=C(C(N)=O)C(=O)[C@@]2(O)C(O)=C3C(=O)c4c(O)cccc4[C@@](C)(O)[C@H]3C[C@@H]12` [TETRACYCLINE], the zone of inhibition at 1000 µg/mL with Escherichia coli [1] came out at 23 mm; in the assay on Staphylococcus aureus [5], 19 mm; in the assay on Bacillus subtilis [7], 20 mm; in the assay on Pseudomonas aeruginosa [10], 22 mm. Besides, the zone of inhibition at 500 µg/mL turned out to be 18 mm in the assay on Staphylococcus aureus [12], 18 mm in the assay with Escherichia coli [14], 16 mm in the assay on Pseudomonas aeruginosa [16] and 13 mm in the assay on Bacillus subtilis [17].

For `CN(C)CCCN1c2ccccc2CCc2ccc(Cl)cc21` [CLOMIPRAMINE], the Time in the assay with Mus musculus [8] is given as 52.97 s. For the same compound, in the assay with Mus musculus [13], the Activity was determined as 0.42 ng/mg.

Consider `CCCCCCCCCCCCCCCCCc1nnc(-c2ccccc2)o1`, for which the zone of inhibition at 1000 µg/mL stood at 18 mm with Escherichia coli [1]; 20 mm in the assay on Candida albicans [3]; 21 mm in the assay with Staphylococcus aureus [5]; 16 mm in the assay with Bacillus subtilis [7]; 17 mm with Pseudomonas aeruginosa [10]. Besides, the Activity is recorded as 93.3% with Escherichia coli [2]; 94.6% in the assay with Staphylococcus aureus [4]; 60.95% in the assay with Pseudomonas aeruginosa [9]; 75.78% in the assay on Bacillus subtilis [11]; 0.25 ng/mg in the assay with Mus musculus [13]; 56.71% in the assay with Candida albicans [15]. The zone of inhibition at 500 µg/mL in the assay with Candida albicans [6] is 15 mm; in the assay on Staphylococcus aureus [12] it was 14 mm; with Escherichia coli [14], 14 mm; in the assay on Pseudomonas aeruginosa [16] it was 16 mm; with Bacillus subtilis [17] it was 13 mm. Also, the Time in the assay on Mus musculus [8] is reported as 70 s.

For the compound `CCCCCCCCCCCCCCCCCc1nn2c(-c3ccccc3)nnc2s1`, the zone of inhibition at 1000 µg/mL worked out at 19 mm in the assay with Escherichia coli [1]; 19 mm in the assay on Candida albicans [3]; 17 mm in the assay on Staphylococcus aureus [5]; 16 mm with Bacillus subtilis [7]; 19 mm in the assay with Pseudomonas aeruginosa [10]. In addition, the Activity in the assay on Escherichia coli [2] is 84.08%; in the assay on Staphylococcus aureus [4], 79.35%; in the assay on Pseudomonas aeruginosa [9] it was 93.88%; in the assay with Bacillus subtilis [11] it was 93.88%; in the assay with Mus musculus [13], 1.455 ng/mg; in the assay on Candida albicans [15], 92.57%. Also, the zone of inhibition at 500 µg/mL with Candida albicans [6] came to 15 mm; with Staphylococcus aureus [12] it was 16 mm; with Escherichia coli [14], 16 mm; in the assay with Pseudomonas aeruginosa [16], 15 mm; with Bacillus subtilis [17], 13 mm. In the assay on Mus musculus [8], the Time came out at 62.67 s.
